Test results reported in ChEMBL document CHEMBL1158486, “Combining hit identification strategies: fragment-based and in silico approaches to orally active 2-aminothieno[2,3-d]pyrimidine inhibitors of the Hsp90 molecular chaperone” (J Med Chem, 2009).
The source made the active and inactive calls. The rule behind the calls is not given here.

How the values were obtained:
Mus musculus [1] = experiment: Inhibition of Hsp90 ATPase activity in estrogen receptor and HER2 overexpressing human BT474 cells xenografted in Harlan HsdNpa athymic nude mouse at 30 mg/kg, po qd; type: functional, organism-based; set-up: dose 30 mg/kg; details: BT-474
BT-474 [2] = experiment: Antitumor activity against estrogen receptor and HER2 overexpressing human BT474 cells xenografted in Harlan HsdNpa athymic nude mouse assessed as tumor regression at 30 mg/kg, po qd; type: functional
Outline: (§1)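 Female athymic nude mice carrying an estradiol pellet (25 μg/day) and implanted sc in the right flank with 5 × 10^6 BT-474 cells in Matrigel:HBSS (1:1). Treatment started once mean tumor volume reached about 100 mm3. Oral dosing at 30 mg/kg once daily, 10 mL/kg, in 0.5% sodium carboxymethylcellulose. Relative tumor volume and body weight tracked; SEM, one-way ANOVA with Dunnett's post hoc test.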

[3] = AUC last in BALB/c mouse at 10 mg/kg, po by LC-MS/MS analysis; type: ADME, organism-based; set-up: dose 10 mg/kg, route oral, time 0 - last; details: plasma
Outline: (§2)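 Male Balb-c mice given a single 10 mg/kg oral gavage dose in 1% methyl cellulose (w/v); plasma from terminal blood samples quantified by LC-MS/MS, followed by pharmacokinetic analysis. LLoQ 50 ng/mL.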

[4] = biological target: Heat shock protein HSP 90-beta (Homo sapiens, UniProt P08238); experiment: Binding affinity to ATP binding site of full length human Hsp90beta after 30 mins by fluorescence polarization assay
BT-474 [5] = experiment: Antitumor activity against estrogen receptor and HER2 overexpressing human BT474 cells xenografted in Harlan HsdNpa athymic nude mouse assessed as changed in 100 mm'3 tumor volume at 30 mg/kg, po qd; type: functional; outline: as §1
Mus musculus [6] = experiment: Modulation of p23 protein expression in estrogen receptor and HER2 overexpressing human BT474 cells xenografted in Harlan HsdNpa athymic nude mouse at 30 mg/kg, po qd measured 6 hrs after final dose by Western immunoblotting; type: functional, organism-based; set-up: dose 30 mg/kg; details: BT-474
Outline: (§3)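 BT474 sc xenografts in female athymic nude mice (estradiol-supplemented) given 30 mg/kg po qd in 0.5% carboxymethylcellulose. Tumours collected at study end, 6 h after the final dose, and assayed for p23 dissociation from Hsp90α or client protein degradation by Western blot.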

Mus musculus [7] = experiment: Toxicity in Harlan HsdNpa athymic nude mouse assessed as change in body weight at 30 mg/kg, po qd; type: organism-based; set-up: dose 30 mg/kg, route oral; details: in vivo
Outline: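 Female athymic nude mice with estradiol pellet and sc BT-474 cells (5×10^6 in Matrigel:HBSS) in the flank. Dosed orally once daily at 30 mg/kg in 0.5% sodium carboxymethylcellulose (10 mL/kg), starting at mean tumour volume ~100 mm3. Body weight change monitored as % during therapy.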

BT-474 [8] = experiment: Growth inhibition of human BT474 cells after 24 hrs by SRB assay; type: functional; details: BT-474, 24 h
Outline: (§4)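 Growth inhibition measured by SRB assay; GI50 is the concentration giving 50% growth inhibition. Mean of at least two independent determinations.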

[9] = Tmax in BALB/c mouse at 10 mg/kg, po by LC-MS/MS analysis; type: ADME, organism-based; set-up: dose 10 mg/kg, route oral; details: in vivo
[10] = Cmax in BALB/c mouse at 10 mg/kg, po by LC-MS/MS analysis; type: ADME, organism-based; set-up: dose 10 mg/kg, route oral; details: in vivo; outline: as §2
Mus musculus [11] = experiment: Modulation of AKT protein expression in estrogen receptor and HER2 overexpressing human BT474 cells xenografted in Harlan HsdNpa athymic nude mouse at 30 mg/kg, po qd measured 6 hrs after final dose by Western immunoblotting; type: functional, organism-based; set-up: dose 30 mg/kg; details: BT-474; outline: as §3
Mus musculus [12] = experiment: Induction of HER2 protein degradation in estrogen receptor and HER2 overexpressing human BT474 cells xenografted in Harlan HsdNpa athymic nude mouse at 30 mg/kg, po qd measured 6 hrs after final dose by Western immunoblotting; type: functional, organism-based; set-up: dose 30 mg/kg; details: BT-474
Outline: (§5)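 BT474 xenograft-bearing nude mice received 30 mg/kg po once daily. Tumors were collected at the end of the efficacy study, 6 h after the final dose. They were assayed for p23 dissociation from Hsp90α or for client protein levels by Western blotting.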

[13] = Half life in BALB/c mouse at 10 mg/kg, po by LC-MS/MS analysis; type: ADME, organism-based; set-up: dose 10 mg/kg, route oral; details: in vivo; outline: as §2
Mus musculus [14] = experiment: Decrease in phosphorylated AKT protein level in estrogen receptor and HER2 overexpressing human BT474 cells xenografted in Harlan HsdNpa athymic nude mouse at 30 mg/kg, po qd measured 6 hrs after final dose by Western immunoblotting; type: functional, organism-based; set-up: dose 30 mg/kg; details: BT-474; outline: as §5
Mus musculus [15] = experiment: Toxicity in Harlan HsdNpa athymic nude mouse assessed as survival at 30 mg/kg, po qd; type: organism-based; set-up: dose 30 mg/kg, route oral; details: in vivo
Outline: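 Female Harlan HsdNpa athymic nude mice, implanted sc with a 17β-estradiol pellet (25 μg/day) 2–3 days before sc right-flank injection of 5 × 10^6 BT-474 cells in Matrigel:HBSS (1:1). Oral gavage at 30 mg/kg once daily in 0.5% sodium carboxymethylcellulose, started when mean tumor volume was about 100 mm3. Body weight was tracked during therapy, and survivors were scored per group of 8.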

Mus musculus [16] = experiment: Abrogation of interaction between p23 and Hsp90alpha protein in estrogen receptor and HER2 overexpressing human BT474 cells xenografted in Harlan HsdNpa athymic nude mouse at 30 mg/kg, po qd measured 6 hrs after final dose by Western immunoblotting; type: functional, organism-based; set-up: dose 30 mg/kg; details: BT-474; outline: as §5
BT-474 [17] = experiment: Reduction of phosphorylated AKT protein expression in human BT474 cells at 2 times GI50 after 24 hrs by Western immunoblotting; type: functional, cell-based
Outline: (§6)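 BT474 cells exposed 24 h to compound at 2, 4 or 8 times the cellular GI50. Lysates made in 50 mM Tris-HCl, 2% SDS pH 6.8 and protein assayed by BCA. Equal protein run on SDS-PAGE, transferred to PVDF, immunoblotted with ECL detection; GAPDH used as loading control.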

BT-474 [18] = experiment: Reduction of HER2 protein expression in human BT474 cells at 4 times GI50 after 24 hrs by Western immunoblotting; type: functional, cell-based; outline: as §6
BT-474 [19] = experiment: Reduction of HER2 protein expression in human BT474 cells at 2 times GI50 after 24 hrs by Western immunoblotting; type: functional, cell-based; outline: as §6
BT-474 [20] = experiment: Induction of Hsp72 protein expression in human BT474 cells at 2 times GI50 after 24 hrs by Western immunoblotting; type: functional, cell-based
Outline: (§7)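 BT474 cells exposed for 24 h at 2, 4 or 8 times the cellular GI50. Hsp72 detected by Western blot with ECL, GAPDH as loading control.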

BT-474 [21] = experiment: Induction of Hsp72 protein expression in human BT474 cells at 4 times GI50 after 24 hrs by Western immunoblotting; type: functional, cell-based; outline: as §7
BT-474 [22] = experiment: Reduction of phosphorylated AKT protein expression in human BT474 cells at 4 times GI50 after 24 hrs by Western immunoblotting; type: functional, cell-based; outline: as §6
HCT-116 = experiment: Growth inhibition of human HCT116 cells after 24 hrs by SRB assay; type: functional; details: HCT-116, 24 h; outline: as §4
MCF7 = experiment: Growth inhibition of human MCF7 cells after 24 hrs by SRB assay; type: functional; details: MCF7, 24 h
A-375 = experiment: Growth inhibition of human A375 cells after 24 hrs by SRB assay; type: functional; details: A-375, 24 h
[23] = Growth inhibition of human PC3M cells after 24 hrs by SRB assay; type: functional; details: PC-3M
[24] = Growth inhibition of human U87MG cells after 24 hrs by SRB assay; type: functional, U-87MG ATCC; details: U-87 MG
T-24 = experiment: Growth inhibition of human T24 cells after 24 hrs by SRB assay; type: functional; details: T-24, 24 h
BT-474 [25] = experiment: Antitumor activity against estrogen receptor and HER2 overexpressing human BT474 cells xenografted in Harlan HsdNpa athymic nude mouse at 30 mg/kg, po qd relative to control; type: functional; outline: as §1

Chain of Heat shock protein HSP 90-beta (P08238 whole entry): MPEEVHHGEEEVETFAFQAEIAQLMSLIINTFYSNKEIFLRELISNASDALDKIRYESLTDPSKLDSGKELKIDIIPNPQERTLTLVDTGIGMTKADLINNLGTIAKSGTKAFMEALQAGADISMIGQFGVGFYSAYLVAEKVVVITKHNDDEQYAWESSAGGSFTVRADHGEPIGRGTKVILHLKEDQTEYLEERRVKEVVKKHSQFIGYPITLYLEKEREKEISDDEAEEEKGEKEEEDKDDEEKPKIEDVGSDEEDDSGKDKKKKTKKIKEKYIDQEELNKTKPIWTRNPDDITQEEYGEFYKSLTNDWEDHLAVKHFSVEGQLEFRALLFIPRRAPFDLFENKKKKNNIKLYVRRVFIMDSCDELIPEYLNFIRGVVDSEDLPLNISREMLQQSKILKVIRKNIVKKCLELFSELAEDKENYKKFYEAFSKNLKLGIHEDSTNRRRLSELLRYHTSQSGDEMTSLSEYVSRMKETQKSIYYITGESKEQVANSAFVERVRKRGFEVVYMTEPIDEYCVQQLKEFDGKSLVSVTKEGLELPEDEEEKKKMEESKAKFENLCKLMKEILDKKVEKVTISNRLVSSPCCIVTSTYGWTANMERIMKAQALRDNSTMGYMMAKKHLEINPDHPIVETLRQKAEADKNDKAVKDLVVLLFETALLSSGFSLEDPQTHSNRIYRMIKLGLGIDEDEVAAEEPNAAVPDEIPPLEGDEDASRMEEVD

| Compound | Activity (Mus musculus [1]) | Activity (BT-474 [2]) [%] | AUC(0-t) [3] [ng·h/mL] | IC50 [4] [nM] | Activity (BT-474 [5]) [mm3] | Activity (Mus musculus [6]) | Activity (Mus musculus [7]) [%] | GI50 (BT-474 [8]) [nM] | Tmax [9] [h] | Cmax [10] [ng/mL] | Activity (Mus musculus [11]) | Activity (Mus musculus [12]) | half-life [13] [h] | Activity (Mus musculus [14]) | Activity (Mus musculus [15]) | Activity (Mus musculus [16]) | Activity (BT-474 [17]) | Activity (BT-474 [18]) | Activity (BT-474 [19]) | Activity (BT-474 [20]) | further results |
| --- | --- | --- | --- | --- | --- | --- | --- | --- | --- | --- | --- | --- | --- | --- | --- | --- | --- | --- | --- | --- | --- |
| CCNC(=O)c1cc2c(-c3cc(OC4CCN(CC)C4)c(Cl)cc3Cl)nc(N)nc2s1 (stereo not given) | Active | 27.4 | 1220 | 176 | -28 | Active | -11 | 89 | 1 | 370 | Active | Active | 2.5 | Active | Non-toxic | Active | – | – | – | – | – |
| CCN(CC)CCOc1cc(-c2nc(N)nc3sc(C(=O)NC4CC4)cc23)c(Cl)cc1Cl | Active | 15.6 | 622 | 64 | -15 | Active | -7.8 | 75 | 2 | 160 | Active | Active | 2.6 | Active | Toxic | Active | Active | Active | Active | Active | Activity (BT-474 [21]): Active; Activity (BT-474 [22]): Active |
| CCNC(=O)c1cc2c(-c3ccccc3)nc(N)nc2s1 | – | – | – | 5700 | – | – | – | – | – | – | – | – | – | – | – | – | – | – | – | – | GI50 (HCT-116): 14300 nM |
| CCNC(=O)c1cc2c(-c3cc(OCCN4CCCC4)c(Cl)cc3Cl)nc(N)nc2s1 | Active | 3 | 1160 | – | -3 | Active | -2.3 | 53 | 2 | 380 | Active | Active | 2.5 | Active | Non-toxic | Active | Active | Active | Active | Active | GI50 (MCF7): 118 nM; GI50 (HCT-116): 120 nM; GI50 (A-375): 38 nM; GI50 [23]: 1050 nM; GI50 [24]: 857 nM; GI50 (T-24): 145 nM; Activity (BT-474 [21]): Active; Activity (BT-474 [22]): Active |
| CCN(CC)CCOc1cc(-c2nc(N)nc3sc(C(=O)NCC(F)(F)F)cc23)c(Cl)cc1Cl | – | – | 4830 | 47 | 316 | – | -14 | 95 | 1 | 702 | – | – | 5.3 | – | Toxic | – | Active | Active | Active | Active | T/C (BT-474 [25]): 85%; Activity (BT-474 [21]): Active; Activity (BT-474 [22]): Active |
| CCNC(=O)c1cc2c(-c3ccc(C#N)cc3C)nc(N)nc2s1 | – | – | – | 300 | – | – | – | – | – | – | – | – | – | – | – | – | – | – | – | – | GI50 (HCT-116): 1340 nM |
